Source: ChEMBL document CHEMBL3091366, “New 5-Aryl-1H-imidazoles display in vitro antitumor activity against apoptosis-resistant cancer models, including melanomas, through mitochondrial targeting” (J Med Chem, 2013)
The source made the active and inactive calls. The calls are words filed in the database; no cut-off is given here.

Legend:
UACC-62 = assay: Cytotoxicity against human UACC62 cells assessed as residual growth at 10 uM; type: functional
OVCAR-3 = assay: Cytotoxicity against human OVCAR3 cells assessed as residual growth at 10 uM; type: functional
KM12 = assay: Cytotoxicity against human KM12 cells assessed as residual growth at 10 uM; type: functional
SK-MEL-28 [1] = assay: Cytotoxicity against apoptotic-resistant human SK-MEL-28 cells assessed as cell death at 5 uM after 72 hrs by quantitative videomicroscopy; type: functional, cell-based
In short: (§1)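 SK-MEL-28 cells exposed to 5 µM for 24, 48 and 72 h. Cell cycle was read by flow cytometry with propidium iodide plus TUNEL double staining (APO-Direct kit), in quadruplicate. Videomicroscopy photographed each field every 4 min over 72 h. Global growth is cells at a time point divided by cells at time 0; the treated/control ratio gives GGR. Cell death was judged from morphology. Run twice, in triplicate and in quadruplicate.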

SK-MEL-28 [2] = assay: Effect on mitochondrial morphology in human SK-MEL-28 cells at 5 uM after 24 hrs by MitoTracker Green FM-based fluorescence microscopic analysis; type: functional, cell-based
In short: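 SKMEL-28 cells seeded on glass coverslips 48 h before treatment at 5 µM (3 to 48 h); two washes, mitochondria stained with 100 nM MitoTracker Green FM in phenol red-free RPMI for 30 min, rinsed twice, viewed by fluorescence microscopy. Three coverslips per condition.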

SK-OV-3 = assay: Cytotoxicity against human SKOV3 cells assessed as residual growth at 10 uM; type: functional
NCI-H23 = assay: Cytotoxicity against human NCI-H23 cells assessed as residual growth at 10 uM; type: functional
RXF 393 = assay: Cytotoxicity against human RXF393 cells assessed as residual growth at 10 uM; type: functional
RPMI-8226 = assay: Cytotoxicity against human RPMI8226 cells assessed as residual growth at 10 uM; type: functional
MDA-MB-231 = assay: Cytotoxicity against human MDA-MB-231 cells assessed as residual growth at 10 uM; type: functional
A549 [3] = assay: Cytotoxicity against human A549 cells assessed as residual growth at 10 uM; type: functional
CAKI-1 = assay: Cytotoxicity against human Caki1 cells assessed as residual growth at 10 uM; type: functional
Melanoma cell = assay: Cytotoxicity against human Melanoma cells assessed as growth inhibition after 72 hrs by MTT-based colorimetric assay; type: functional
In short: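 Eleven human primary melanoma cultures treated for 72 h with the fumarate salt. Growth inhibition read by colorimetric MTT assay, with IC50 taken as 50% reduction of the cell population. Maximal concentration tested was 100 µM. Run once in sextuplicate.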

SW-620 = assay: Cytotoxicity against human SW620 cells assessed as residual growth at 10 uM; type: functional
SK-MEL-28 [4] = assay: Cytotoxicity against apoptotic-resistant human SK-MEL-28 cells assessed as growth inhibition after 72 hrs by MTT-based colorimetric assay; type: functional, cell-based; details: Homo sapiens, SK-MEL-28, 72 h
In short: (§2)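 MTT colorimetric assay, 72 h exposure to the fumarate salt. Read-out is reduction of MTT to formazan by living cells. IC50 is the concentration that reduces the whole cell population by 50%. Six replicates per condition. Where compounds were not tested on every line, apoptosis-sensitive lines were PC3, MCF-7, LoVo and B16F10, and apoptosis-resistant lines were U373, T98G, A549 and SK-MEL-28.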

M14 = assay: Cytotoxicity against human M14 cells assessed as residual growth at 10 uM; type: functional
K562 = assay: Cytotoxicity against human K562 cells assessed as residual growth at 10 uM; type: functional
SK-MEL-2 = assay: Cytotoxicity against human SK-MEL-2 cells assessed as residual growth at 10 uM; type: functional
SF-539 = assay: Cytotoxicity against human SF539 cells assessed as residual growth at 10 uM; type: functional
SN12C = assay: Cytotoxicity against human SN12C cells assessed as residual growth at 10 uM; type: functional
A549 [5] = assay: Cytotoxicity against apoptotic-resistant human A549 cells assessed as growth inhibition after 72 hrs by MTT-based colorimetric assay; type: functional, cell-based; details: Homo sapiens, A549, 72 h; in short: as §2
[6] = Cytotoxicity against human UO31 cells assessed as residual growth at 10 uM; type: functional, UO-31
NCI-H226 = assay: Cytotoxicity against human NCI-H226 cells assessed as residual growth at 10 uM; type: functional
SK-MEL-28 [7] = assay: Induction of apoptosis in apoptotic-resistant human SK-MEL-28 cells at 5 uM after 24 to 72 hrs by TUNEL staining-based flow cytometry; type: functional, cell-based
In short: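 SKMEL-28 cells treated with 5 µM for 24, 48 and 72 h; apoptosis by TUNEL plus propidium iodide staining (APO-Direct kit) read by flow cytometry. Kit negative/positive controls, plus PC-3 cells untreated or given 1 µM narciclasine 72 h as internal controls. Quadruplicate (kit controls singlet); mean ± SEM.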

T47D = assay: Cytotoxicity against human T47D cells assessed as residual growth at 10 uM; type: functional
SK-MEL-28 [8] = assay: Effect on oxygen consumption in human SK-MEL-28 cells at 10 uM after 72 hrs by oxygraphic analysis; type: functional, cell-based
In short: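 SKMEL-28 cells pre-incubated 72 h with 10^-5 M compound or untreated; five million cells per chamber in phenol red-free DMEM (glucose 1 g/L, pyruvate 110 mg/L). ROUTINE respiration recorded by high-resolution respirometry (Clark electrode), 37 °C, continuous stirring from chamber closure; O2 consumption slopes taken as routine respiration.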

SNB-75 = assay: Cytotoxicity against human SNB75 cells assessed as residual growth at 10 uM; type: functional
NCI-H522 = assay: Cytotoxicity against human NCI-H522 cells assessed as residual growth at 10 uM; type: functional
[9] = Cytotoxicity against human OVCAR4 cells assessed as residual growth at 10 uM; type: functional, OVCAR-4
LoVo = assay: Cytotoxicity against apoptotic-sensitive human LoVo cells assessed as growth inhibition after 72 hrs by MTT-based colorimetric assay; type: functional, cell-based; details: Homo sapiens, LoVo, 72 h; in short: as §2
B16-F10 = assay: Cytotoxicity against apoptotic-sensitive mouse B16F10 cells assessed as growth inhibition after 72 hrs by MTT-based colorimetric assay; type: functional, cell-based; details: B16-F10, 72 h; in short: as §2
TK-10 = assay: Cytotoxicity against human TK10 cells assessed as residual growth at 10 uM; type: functional
SK-MEL-5 = assay: Cytotoxicity against human SK-MEL-5 cells assessed as residual growth at 10 uM; type: functional
SR = assay: Cytotoxicity against human SR cells assessed as residual growth at 10 uM; type: functional
SK-MEL-28 [10] = assay: Cell cycle arrest in apoptotic-resistant human SK-MEL-28 cells at 5 uM after 24 to 72 hrs by double propidium iodide staining-based flow cytometry; type: functional; in short: as §1
NHDF = assay: Cytotoxicity against human NHDF cells assessed as growth inhibition after 72 hrs by MTT-based colorimetric assay; type: cell-based; in short: as §2
PC-3 = assay: Cytotoxicity against apoptotic-sensitive human PC3 cells assessed as growth inhibition after 72 hrs by MTT-based colorimetric assay; type: functional, cell-based; details: Homo sapiens, PC-3, 72 h; in short: as §2
BT-549 = assay: Cytotoxicity against human BT549 cells assessed as residual growth at 10 uM; type: functional

C=CCCCCOc1ccccc1-c1cnc(OCCCCC=C)n1C
Activity (UACC-62): 55.73%
Activity (OVCAR-3): 51.28%
Activity (KM12): 38.37%
Activity (SK-MEL-28 [1]): inactive
Activity (SK-MEL-28 [2]): inactive
Activity (SK-OV-3): 74.99%
Activity (NCI-H23): 76.02%
Activity (RXF 393): 90.54%
Activity (RPMI-8226): 80.75%
Activity (MDA-MB-231): 66.46%
Activity (A549 [3]): 50.25%
Activity (CAKI-1): 54.94%
Activity (Melanoma cell): Active
Activity (SW-620): 30.82%
IC50 (SK-MEL-28 [4]): 5 µM
Activity (M14): 72.63%
Activity (K562): 30.53%
Activity (SK-MEL-2): 46.08%
Activity (SF-539): 81.04%
Activity (SN12C): 91.09%
IC50 (A549 [5]): 7 µM
Activity [6]: 69.27%
Activity (NCI-H226): 92.21%
Activity (SK-MEL-28 [7]): inactive
Activity (T47D): 61.88%
Activity (SK-MEL-28 [8]): Active
Activity (SNB-75): 81.88%
Activity (NCI-H522): 12.63%
Activity [9]: 97.91%
IC50 (LoVo): 5 µM
IC50 (B16-F10): 7 µM
Activity (TK-10): 74.98%
Activity (SK-MEL-5): 83.67%
Activity (SR): 30.69%
Activity (SK-MEL-28 [10]): inactive
IC50 (NHDF): 36 µM
IC50 (PC-3): 9 µM
Activity (BT-549): 96.77%
